Reference: ChEMBL document CHEMBL1151755, “Crystal structure of the peroxisome proliferator-activated receptor gamma (PPARgamma) ligand binding domain complexed with a novel partial agonist: a new region of the hydrophobic pocket could be exploited for drug design” (J Med Chem, 2008)
Calls of active or inactive are those of the source. The rule behind the calls is not given here.

How the values were obtained:
[1] = system: HepG2; experiment: Increase in transcriptional activity of ROR ligand binding domain expressed in human Hep G2 cells co-transfected with Gal4-DBD by luciferase reporter gene assay; format: cell-based
Method in brief: (§1)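 HepG2 cells transfected for 4 h by calcium phosphate coprecipitation with 100 ng pGal4UAS-luciferase, 50 ng Gal4-LBD receptor vector and 300 ng CMV-β-galactosidase plasmid for normalization. Cells were washed in PBS, then refed with serum-free DMEM/F-12 containing penicillin/streptomycin and compound or 0.1% ethanol vehicle for 20 h. Luciferase read-out was normalized to β-galactosidase. Experiments were repeated at least three times.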

[2] = target: T1, Peroxisome proliferator-activated receptor alpha (Mus musculus, UniProt P23204); experiment: (§2) Agonist activity at mouse PPARalpha ligand binding domain expressed in human Hep G2 cells co-transfected with Gal4-DBD by luciferase reporter gene assay; format: cell-based, HepG2
T1 sequence (P23204 whole entry): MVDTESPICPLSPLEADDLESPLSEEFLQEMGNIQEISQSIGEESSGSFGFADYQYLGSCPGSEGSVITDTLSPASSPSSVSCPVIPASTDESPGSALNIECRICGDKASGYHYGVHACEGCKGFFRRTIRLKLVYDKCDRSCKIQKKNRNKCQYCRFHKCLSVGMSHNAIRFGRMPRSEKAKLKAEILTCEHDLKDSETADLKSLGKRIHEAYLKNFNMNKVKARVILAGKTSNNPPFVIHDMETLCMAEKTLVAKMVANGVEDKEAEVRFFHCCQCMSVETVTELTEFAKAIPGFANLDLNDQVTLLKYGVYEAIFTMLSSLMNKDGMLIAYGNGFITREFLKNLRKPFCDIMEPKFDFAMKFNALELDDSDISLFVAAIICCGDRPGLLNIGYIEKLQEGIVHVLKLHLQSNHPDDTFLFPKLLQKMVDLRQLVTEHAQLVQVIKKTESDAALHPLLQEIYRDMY

[3] = target: T2, Oxysterols receptor LXR-alpha (Homo sapiens) (UniProt Q13133); experiment: Increase in transcriptional activity of LXRalpha ligand binding domain expressed in human Hep G2 cells co-transfected with Gal4-DBD by luciferase reporter gene assay; format: cell-based; settings: HepG2; method in brief: as §1
T2 sequence (whole entry): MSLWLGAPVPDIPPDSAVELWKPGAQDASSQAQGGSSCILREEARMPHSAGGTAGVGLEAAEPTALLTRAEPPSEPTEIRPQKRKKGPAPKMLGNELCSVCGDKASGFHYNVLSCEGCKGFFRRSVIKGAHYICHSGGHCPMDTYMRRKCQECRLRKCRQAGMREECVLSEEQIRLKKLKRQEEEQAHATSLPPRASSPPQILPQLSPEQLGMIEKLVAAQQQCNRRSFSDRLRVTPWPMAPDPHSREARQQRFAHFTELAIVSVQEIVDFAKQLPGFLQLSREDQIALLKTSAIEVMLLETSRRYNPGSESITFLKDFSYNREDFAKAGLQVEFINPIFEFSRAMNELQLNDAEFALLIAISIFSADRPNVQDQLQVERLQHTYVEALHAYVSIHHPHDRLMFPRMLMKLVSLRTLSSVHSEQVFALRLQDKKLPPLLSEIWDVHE

[4] = target: T3, Peroxisome proliferator-activated receptor alpha (Homo sapiens) (UniProt Q07869); experiment: Agonist activity at human PPARalpha ligand binding domain expressed in human Hep G2 cells co-transfected with Gal4-DBD by luciferase reporter gene assay; format: cell-based; settings: HepG2
T3 sequence (whole entry): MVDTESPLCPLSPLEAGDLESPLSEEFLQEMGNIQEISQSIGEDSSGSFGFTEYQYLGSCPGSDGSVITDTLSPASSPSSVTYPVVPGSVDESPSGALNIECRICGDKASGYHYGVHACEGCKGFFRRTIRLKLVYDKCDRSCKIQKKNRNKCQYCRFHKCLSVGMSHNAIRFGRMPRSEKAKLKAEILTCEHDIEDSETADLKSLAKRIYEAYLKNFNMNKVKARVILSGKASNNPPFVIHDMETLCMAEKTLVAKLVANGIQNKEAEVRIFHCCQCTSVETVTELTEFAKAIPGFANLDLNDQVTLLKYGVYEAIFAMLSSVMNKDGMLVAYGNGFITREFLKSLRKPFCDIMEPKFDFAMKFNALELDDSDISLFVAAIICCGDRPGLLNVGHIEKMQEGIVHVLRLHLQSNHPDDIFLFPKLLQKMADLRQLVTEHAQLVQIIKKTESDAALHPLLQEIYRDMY
Method in brief: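 Gal4-LBD fusion vector (50 ng) was co-transfected with pGal4UAS-luciferase (100 ng) and pCMVβ β-galactosidase normalizer (300 ng) into HepG2 cells by calcium phosphate for 4 h. Cells were washed, then given serum-free DMEM/F-12 with ligand or 0.1% ethanol vehicle for 20 h. Luciferase was normalized to β-galactosidase.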

[5] = target: T4, Peroxisome proliferator-activated receptor alpha (Mus musculus) (UniProt P23204); experiment: as §2; format: cell-based; settings: HepG2
T4 sequence (whole entry): T1 sequence (P23204 whole entry)

EC50 [2] [nM] | Activity [3] | Activity [4] | Activity [5] | SMILES | Activity [1]
260 | inactive | – | – | O=C(O)[C@H](Cc1ccccc1)Oc1ccc(-c2ccccc2)cc1 | inactive
– | – | inactive | inactive | O=C(O)[C@@H](Cc1ccccc1)Oc1ccc(-c2ccccc2)cc1 | –
